Measured values from different studies.
Protocols differ between the studies behind these lines.
Target: Epithelial discoidin domain-containing receptor 1 (DDR1, Homo sapiens, UniProt Q08345)

Cc1ccc(NC(=O)c2ccc(C)c(C(F)(F)F)c2)cc1C#Cc1nn(C2CCC(O)CC2)c2ncnc(N)c12 (centres unmarked)
remaining signal (cell-free assay; 10 µM): -2%

Cc1sc(C(=O)NC2COC2)cc1-n1cc(NC(=O)Nc2c(F)cccc2Cl)cn1
remaining activity (enzyme activity, inhibitor; 10 µM): 83.7%

Cc1ccc(C(=O)NCc2ccsc2)cc1C#Cc1cn(C(C)C)c2ncnc(N)c12
activity vs control (enzyme activity, inhibitor; 1 µM): 0%

CC(C)(O)[C@H]1CC[C@H](Nc2ccc3ncc(-c4cccc(C(F)(F)F)c4)n3n2)CC1
remaining activity (enzyme activity, inhibitor; 1 µM): 6.32%

COCCOc1nc(-c2ccc(Cl)nc2)nc2c1CN(C(=O)c1ncn3ccccc13)CC2
remaining binding (cell-free assay, competition with immobilised ligand; 0.1 µM): 100%

C[C@H]1CCN(c2nccc(-c3cnn4ncccc34)n2)C1
remaining binding (binding; 1 µM): 100%

CN1CC(Oc2cnc(C#N)cc2-c2ccn3nc(NC(=O)C4CC4)cc3c2)C1
inhibition (enzyme activity, inhibitor; 1 µM): 29%

CC/C(=N\NC(=O)NCc1cccc(O)c1)c1ccc(O)c(C)c1O
inhibition (enzyme activity, inhibitor; 0.1 µM): -0.9%

Cc1cnc(NC2CCOCC2)nc1-n1cnc(C(=O)NC(CN)c2cc(F)cc(Cl)c2)c1 (centres unmarked)
remaining activity (enzyme activity, inhibitor, radiometric; 1 µM): 104%

O=C(Nc1cnn(-c2csc(C(=O)NC3COC3)c2)c1)Nc1ccccc1Cl
remaining activity (enzyme activity, inhibitor; 5 µM): 98.4%

COc1cc2nccc(Oc3ccc(NC(=O)c4c5n(n(-c6ccc(F)cc6)c4=O)CCCC5)cc3)c2cc1OC
inhibition (enzyme activity, inhibitor; 0.1 µM): 42%

CNC(=O)c1cc2c(Oc3ccc(NC(=O)C4(C(=O)Nc5ccc(F)cc5)CC4)cc3)ccnc2cc1OC
inhibition (enzyme activity, inhibitor, radiometric; 1 µM): 88%

Nc1c(C(=O)NCc2ccc(C(=O)NCCCC3CCCCC3)cc2)cnn1-c1ccccc1
remaining binding (binding, competition with immobilised ligand; 1 µM): 43%

Cc1cc(NC(=O)c2cccc3cc(-c4cccc5[nH]nc(N)c45)ccc23)ccc1F
activity vs control (enzyme activity, inhibitor; 0.1 µM): 61%

COc1cc(Cl)c(C(=O)N[C@@H](CN[C@H]2CC[C@@H](N)CC2)Cc2ccc(C#N)cc2)cc1-c1ccc(CN[C@H](C)c2ccc(C)cc2)o1
remaining activity (enzyme activity, inhibitor; 1 µM): 112%

CCOCCn1cc(C(=O)Nc2ccc(-n3nc(-c4cccnc4)cc3C(F)(F)F)cn2)ccc1=O
remaining binding (cell-free assay, competition with immobilised ligand; 1 µM): 69%

Nc1ncnc2occ(-c3ccc(NC(=O)Nc4cc(C(F)(F)F)ccc4F)cc3)c12
remaining signal (cell-free assay; 20 µM): 0.25%
